Source: ChEMBL document CHEMBL4311983, “Development of chalcone-O-alkylamine derivatives as multifunctional agents against Alzheimer's disease” (Eur J Med Chem, 2019)

Assays:
[1] = Inhibition of Cu2+-induced amyloid beta (1 to 42 residues) aggregation at 25 uM after 24 hrs by thioflavin T-based fluorescence assay relative to control
How it was run: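 Aβ1-42 (25 μM final) with Cu2+ (25 μM final) in 20 mM HEPES pH 6.6, 150 NaCl, ± compound 25 μM final, 37 °C for 24 h; 5 μM ThT in 50 mM glycine-NaOH pH 8.50 added; ex 446/em 490 nm; triplicate.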

[2] = Disaggregation of Cu2+ induced preformed fibrils of amyloid beta (1 to 42) at 25 uM preincubated with Cu2+ for 24 hrs followed by compound addition and measured after 24 hrs by thioflavin-T based fluorescence assay relative to control
How it was run: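 Aβ1-42 and Cu2+ (each 25 μM final) in 20 mM HEPES pH 6.6, 150 mM NaCl, preincubated 24 h at 37 °C; compound (25 μM final) added, another 24 h at 37 °C under film; 5 μM ThT in glycine-NaOH added; ex 446/em 490 nm; triplicate.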

[3] = target: Cholinesterase (Equus caballus, UniProt P81908); assay: Inhibition of equine butyrylcholinesterase using butyrylthiocholine iodide as substrate incubated for 15 mins by Ellman's method
Chain of Cholinesterase (Equus caballus, UniProt P81908) (P81908 whole entry): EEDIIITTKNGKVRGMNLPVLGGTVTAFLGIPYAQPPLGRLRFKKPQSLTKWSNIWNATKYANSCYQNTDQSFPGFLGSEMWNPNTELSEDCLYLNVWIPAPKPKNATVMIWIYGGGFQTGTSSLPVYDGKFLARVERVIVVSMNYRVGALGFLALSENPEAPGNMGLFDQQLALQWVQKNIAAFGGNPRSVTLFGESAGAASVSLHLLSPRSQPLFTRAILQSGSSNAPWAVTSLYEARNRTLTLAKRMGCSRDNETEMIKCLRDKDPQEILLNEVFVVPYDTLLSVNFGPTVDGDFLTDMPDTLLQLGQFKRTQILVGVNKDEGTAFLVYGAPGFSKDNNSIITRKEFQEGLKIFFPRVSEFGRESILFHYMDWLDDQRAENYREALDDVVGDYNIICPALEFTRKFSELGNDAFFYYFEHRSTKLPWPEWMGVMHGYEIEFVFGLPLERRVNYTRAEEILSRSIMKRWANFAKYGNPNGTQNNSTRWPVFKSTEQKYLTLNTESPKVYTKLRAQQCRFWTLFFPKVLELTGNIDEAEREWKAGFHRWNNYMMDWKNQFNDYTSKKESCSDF
How it was run: (§1)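 Modified Ellman assay in phosphate buffer pH 8.0, with enzyme at 0.05 U/mL final: eel AChE, equine serum BuChE or human serum BuChE. Test compound was added at several concentrations, and blanks lacked enzyme.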

[4] = target: T1, Acetylcholinesterase (Electrophorus electricus, UniProt O42275); format: single protein
T1 sequence (O42275 whole entry): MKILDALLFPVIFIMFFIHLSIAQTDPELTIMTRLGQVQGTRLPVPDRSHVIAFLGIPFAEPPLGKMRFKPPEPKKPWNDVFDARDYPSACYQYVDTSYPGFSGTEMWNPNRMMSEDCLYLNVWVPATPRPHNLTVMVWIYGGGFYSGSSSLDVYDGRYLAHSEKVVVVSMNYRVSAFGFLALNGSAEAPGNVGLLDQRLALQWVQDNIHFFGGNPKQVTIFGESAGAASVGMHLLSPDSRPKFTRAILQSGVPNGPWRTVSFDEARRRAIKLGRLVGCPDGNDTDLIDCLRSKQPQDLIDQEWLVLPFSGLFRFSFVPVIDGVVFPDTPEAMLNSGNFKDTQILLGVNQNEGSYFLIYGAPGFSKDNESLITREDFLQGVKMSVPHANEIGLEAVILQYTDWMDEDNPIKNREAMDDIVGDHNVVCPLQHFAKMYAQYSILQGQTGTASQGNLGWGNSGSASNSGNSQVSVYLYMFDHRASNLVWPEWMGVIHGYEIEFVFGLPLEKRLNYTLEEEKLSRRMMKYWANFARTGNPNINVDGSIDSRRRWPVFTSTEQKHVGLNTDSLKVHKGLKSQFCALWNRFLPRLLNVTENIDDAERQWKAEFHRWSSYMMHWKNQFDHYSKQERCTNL

[5] = Antioxidant activity assessed as trolox equivalent of AAPH-induced radical scavenging activity preincubated for 15 mins followed by AAPH addition measured every minute for 120 mins by ORAC fluorescein assay; format: functional
How it was run: (§2)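 ORAC-FL in 75 mM phosphate buffer pH 7.40; fluorescein 150 nM final plus test antioxidant; Trolox standard at 1-8 μM final; values as Trolox equivalents.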

[6] = target: Amyloid-beta precursor protein (Homo sapiens) (UniProt P05067); assay: Inhibition of HFIP-pretreated amyloid beta (1 to 42 residues) (unknown origin) self aggregation at 25 uM after 24 hrs by ThT-based fluorescence method relative to control
Chain of Amyloid-beta precursor protein (Homo sapiens) (P05067 whole entry, the tested form may be a part): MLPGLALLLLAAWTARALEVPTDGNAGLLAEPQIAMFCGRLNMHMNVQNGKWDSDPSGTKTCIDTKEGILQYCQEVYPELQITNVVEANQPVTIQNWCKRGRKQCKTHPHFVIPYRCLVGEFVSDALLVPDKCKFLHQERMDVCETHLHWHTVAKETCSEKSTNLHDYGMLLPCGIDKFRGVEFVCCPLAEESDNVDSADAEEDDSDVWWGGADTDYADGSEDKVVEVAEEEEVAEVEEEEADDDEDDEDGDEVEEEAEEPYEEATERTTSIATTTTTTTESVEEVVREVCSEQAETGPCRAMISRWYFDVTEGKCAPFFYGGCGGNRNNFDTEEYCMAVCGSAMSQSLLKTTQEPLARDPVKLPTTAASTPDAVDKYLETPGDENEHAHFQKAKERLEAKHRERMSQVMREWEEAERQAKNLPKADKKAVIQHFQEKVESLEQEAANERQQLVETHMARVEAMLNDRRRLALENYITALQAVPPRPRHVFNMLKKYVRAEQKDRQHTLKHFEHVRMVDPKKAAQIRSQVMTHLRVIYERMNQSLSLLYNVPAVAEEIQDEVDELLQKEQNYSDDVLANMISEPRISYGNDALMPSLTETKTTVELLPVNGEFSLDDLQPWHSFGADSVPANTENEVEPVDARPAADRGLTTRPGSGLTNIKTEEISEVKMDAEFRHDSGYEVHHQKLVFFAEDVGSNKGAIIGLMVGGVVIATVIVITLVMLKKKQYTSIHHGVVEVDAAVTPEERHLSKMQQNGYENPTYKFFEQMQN
How it was run: (§3)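 HFIP-treated Aβ1-42, dried, redissolved in DMSO; 25 μM final peptide incubated with 25 μM compound in 50 mM phosphate buffer pH 7.40, 37 °C, 24 h; 5 μM ThT in 50 mM glycine-NaOH pH 8.0 added; fluorescence ex 446/em 490 nm.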

[7] = target: T2, Amine oxidase [flavin-containing] A (Homo sapiens, UniProt P21397); assay: Inhibition of recombinant human MAO-A expressed in baculovirus infected BTI insect cells at 10 uM using kynuramine as substrate after 30 mins by fluorescence based assay relative to control; conditions: 0.5 h
T2 sequence (P21397 whole entry): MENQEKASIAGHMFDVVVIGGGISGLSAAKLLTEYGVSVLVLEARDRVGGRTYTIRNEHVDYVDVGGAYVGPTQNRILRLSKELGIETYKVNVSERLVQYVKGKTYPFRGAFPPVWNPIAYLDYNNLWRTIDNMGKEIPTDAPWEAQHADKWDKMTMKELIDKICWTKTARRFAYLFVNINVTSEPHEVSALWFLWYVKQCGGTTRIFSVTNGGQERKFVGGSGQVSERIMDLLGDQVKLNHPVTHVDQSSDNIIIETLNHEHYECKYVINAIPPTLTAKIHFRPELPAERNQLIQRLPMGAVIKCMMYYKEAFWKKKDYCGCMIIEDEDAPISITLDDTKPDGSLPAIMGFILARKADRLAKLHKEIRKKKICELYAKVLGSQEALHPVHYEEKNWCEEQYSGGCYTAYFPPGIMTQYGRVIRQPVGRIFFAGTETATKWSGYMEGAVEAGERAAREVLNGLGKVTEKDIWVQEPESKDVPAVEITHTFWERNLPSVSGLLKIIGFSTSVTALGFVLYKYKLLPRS

[8] = Selectivity index, ratio of IC50 for equine BuChE to IC50 for electric eel AChE
How it was run: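 Ratio of Ellman-assay IC50 values, BuChE over AChE. Enzymes were equine serum BuChE and electric eel AChE, each at 0.05 U/mL final in pH 8.0 phosphate buffer. Each IC50 is the mean of three independent experiments run in triplicate.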

[9] = target: T3, Amine oxidase [flavin-containing] B (Homo sapiens, UniProt P27338); assay: biochemical; format: cell-based
T3 sequence (P27338 whole entry): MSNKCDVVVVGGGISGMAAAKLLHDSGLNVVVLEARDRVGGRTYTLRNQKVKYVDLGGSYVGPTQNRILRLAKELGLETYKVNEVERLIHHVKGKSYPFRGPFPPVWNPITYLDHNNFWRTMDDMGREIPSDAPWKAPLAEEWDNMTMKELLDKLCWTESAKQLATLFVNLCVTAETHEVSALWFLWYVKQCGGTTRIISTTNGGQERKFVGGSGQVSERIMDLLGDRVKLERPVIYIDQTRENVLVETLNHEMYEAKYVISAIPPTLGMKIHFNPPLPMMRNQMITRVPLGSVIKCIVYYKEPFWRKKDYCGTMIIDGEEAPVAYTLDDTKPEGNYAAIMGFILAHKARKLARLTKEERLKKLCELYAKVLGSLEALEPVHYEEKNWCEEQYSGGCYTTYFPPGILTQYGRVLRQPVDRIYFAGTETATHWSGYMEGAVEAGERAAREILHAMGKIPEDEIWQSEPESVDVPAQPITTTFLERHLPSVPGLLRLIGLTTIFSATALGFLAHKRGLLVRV

[10] = target: T3, Amine oxidase [flavin-containing] B; assay: Inhibition of MAO-B (unknown origin)
[11] = target: Amyloid-beta precursor protein (Homo sapiens) (UniProt P05067); assay: Inhibition of self-induced amyloid beta ( 1 to 42 residues) (unknown origin) aggregation relative to control; conditions: concentration not given here; how it was run: as §3
[12] = target: T1, Acetylcholinesterase; assay: Inhibition of Electric eel AChE; how it was run: as §1
[13] = Antioxidant activity assessed as AAPH scavenging activity by ORAC fluorescein assay; format: functional; how it was run: as §2
[14] = target: T3, Amine oxidase [flavin-containing] B; assay: Inhibition of MAO-B (unknown origin) relative to control
[15] = target: T4, Cholinesterase (Homo sapiens, UniProt P06276); assay: Inhibition of human BuChE using butyrylthiocholine iodide as substrate incubated for 15 mins by Ellman's method; how it was run: as §1
T4 sequence (P06276 whole entry): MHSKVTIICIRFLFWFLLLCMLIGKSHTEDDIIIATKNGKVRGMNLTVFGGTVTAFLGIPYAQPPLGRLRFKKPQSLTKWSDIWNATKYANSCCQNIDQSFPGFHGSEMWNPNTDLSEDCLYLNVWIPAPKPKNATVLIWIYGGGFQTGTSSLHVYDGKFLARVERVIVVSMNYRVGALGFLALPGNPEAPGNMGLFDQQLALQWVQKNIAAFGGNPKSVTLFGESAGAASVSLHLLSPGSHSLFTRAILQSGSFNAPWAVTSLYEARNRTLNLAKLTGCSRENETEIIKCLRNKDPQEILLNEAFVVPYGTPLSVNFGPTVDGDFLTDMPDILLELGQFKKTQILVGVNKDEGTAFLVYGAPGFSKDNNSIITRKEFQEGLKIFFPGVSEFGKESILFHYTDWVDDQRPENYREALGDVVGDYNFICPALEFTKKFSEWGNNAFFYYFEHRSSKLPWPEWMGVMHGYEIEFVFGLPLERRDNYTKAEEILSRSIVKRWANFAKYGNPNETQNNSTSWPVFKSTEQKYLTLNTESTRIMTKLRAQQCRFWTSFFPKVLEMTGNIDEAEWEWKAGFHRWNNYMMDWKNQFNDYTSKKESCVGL

[16] = target: Acetylcholinesterase (Homo sapiens, UniProt P22303); assay: Inhibition of human AChE using acetylthiocholine iodide as substrate after 15 mins by Ellman's method
Chain of Acetylcholinesterase (Homo sapiens, UniProt P22303) (P22303 whole entry): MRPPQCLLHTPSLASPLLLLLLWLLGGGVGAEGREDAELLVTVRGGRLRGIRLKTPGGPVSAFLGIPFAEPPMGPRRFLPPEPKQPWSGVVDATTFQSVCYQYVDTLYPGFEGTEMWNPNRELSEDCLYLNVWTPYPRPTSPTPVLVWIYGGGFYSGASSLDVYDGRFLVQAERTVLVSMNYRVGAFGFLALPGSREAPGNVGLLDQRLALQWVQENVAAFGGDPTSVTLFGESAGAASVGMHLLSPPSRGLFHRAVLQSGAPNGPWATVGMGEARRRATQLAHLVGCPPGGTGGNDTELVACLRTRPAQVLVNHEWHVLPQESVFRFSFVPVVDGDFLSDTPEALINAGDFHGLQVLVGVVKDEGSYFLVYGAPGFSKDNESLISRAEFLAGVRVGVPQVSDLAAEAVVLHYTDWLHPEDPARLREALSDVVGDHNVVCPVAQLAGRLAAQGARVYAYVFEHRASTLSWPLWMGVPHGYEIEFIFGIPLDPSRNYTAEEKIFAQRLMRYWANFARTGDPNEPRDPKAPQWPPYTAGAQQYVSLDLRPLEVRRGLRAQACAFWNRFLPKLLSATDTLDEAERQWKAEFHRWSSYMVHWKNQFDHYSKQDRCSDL

[17] = target: T4, Cholinesterase; assay: Inhibition of BuChE (unknown origin)

In the case of `COc1cc(/C=C/C(=O)CC(=O)/C=C/c2ccc(O)c(OC)c2)ccc1O`, the inhibition [1] is reported as 76.5% and the Activity [2] is reported as 56.5%.

`CCN(CC)CCCCCCOc1ccc(/C=C/C(=O)c2ccc(OCCCCCCN(CC)CC)cc2O)cc1` showed an inhibition [1] of 84.2%, an IC50 [3] of 4.2 µM and an IC50 [4] of 3.7 µM. For the same compound, the Activity [5] was 1.1 Trolox eq, the inhibition [6] was 63.7% and the inhibition at 10 µM [7] was 8.7%. For the same compound, the Ratio IC50 [8] was 1.1 and the IC50 [9] was 1.6 µM.

In the case of `O=C(/C=C/c1ccc(OCCCCCCN2CCCC2)cc1)c1ccccc1O`, the IC50 [3] is reported as 50.2 µM, the IC50 [4] is reported as 8.9 µM and the inhibition at 10 µM [7] is reported as 15.6%. For the same compound, the Ratio IC50 [8] was 5.6 and the IC50 [9] was 18.5 µM.

`CCN(CC)Cc1ccc(/C=C/C(=O)c2ccc(OC)c(OC)c2)cc1O` gave an IC50 [10] of 1.21 µM, an inhibition [11] of 55% and an IC50 [12] of 0.44 µM.

In the case of `CCN(CC)c1ccc(/C=C/C(=O)c2cc(-c3ccc(C(C)C(=O)OC)cc3F)ccc2O)cc1` (stereo not drawn), the Activity [13] is reported as 3.3 Trolox eq and the “inhibition (INH)” value [14] is reported as 75.5%.

With `O=C(/C=C/c1ccccc1)c1ccc(OCCCCCCN2CCCC2)cc1O` the IC50 [3] was 12.3 µM, the IC50 [4] was 4.2 µM and the inhibition at 10 µM [7] was 9.5%. For the same compound, the Ratio IC50 [8] was 2.9, the IC50 [9] was 12.7 µM and the IC50 [15] was 15.8 µM. It also gave an IC50 [16] of 3.2 µM.

For `CCN(C)C(=O)Oc1cccc(/C=C/C(=O)c2ccccc2O)c1`, the IC50 [17] was 3.1 µM.
